# Shown are actives, neighbours in structure and some others; about 1.6% of the full set was active somewhere.
# T cell HTS: modulators of CD8 T cell-vesicle binding, primary screen, mouse 2C CD8+ T cells, flow cytometry | 330,000 tested, 0.068% active | 2C CD8+ T cell-vesicle binding; hits give low values | response (vesicle binding), % at 7 µM;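 active = response, share of CD8 T cells binding vesicles, and their 90th percentile fluorescence all below set limits, cut at about 80% in these data, passing the limit was not always enough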;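 also: values below 100% mean blocked vesicle binding to the CD8+ T cells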
#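 Assay system: 2C TCR transgenic mouse naive CD8+ T cells, MACS-purified | Read-out: CD8+ gate FL2 mean fluorescence as % of same-row positive control | Signal: High-throughput flow cytometry with anti-B7-1 and anti-CD8 staining | Timing: Binding step 1.5 h, 37 °C, antibody labelling 20 min, ice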
# Arr AP2 block: inhibitors of beta-arrestin/AP2 binding, primary screen, biochemical, GPCR trafficking, flow cytometry; beta-arrestin 1 C-terminal peptide binding to AP2 beta2-adaptin appendage (human); FITC-arrestin peptide / GST-AP2 beads; AP2 beta2 appendage carries R879A mutation; inhibition, % at 10 µM; 340,000 tested, 0.31% active;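 active = inhibition above a set limit, near 3 SD of compounds lacking own fluorescence, cut at about 54% in these data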;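 also: plate controls were DMSO wells for no effect and 5 µM unlabelled arrestin peptide for full effect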
#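 Material – AP2 appendage R879A on GSH beads · Buffer or medium – PBS with 0.05% Tween 20 and 0.1% BSA · Probe or stimulus – fluorescein-tagged arrestin peptide at 50 nM final · Incubation – compound with beads 12 min RT, then probe 1 h RT · Detection – high-throughput flow cytometry of beads, ex 488, em 535 nm · Evaluation – percent response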
# JMJD2C inh: inhibitors of GASC-1 histone demethylase, primary screen, biochemical, fluorescence, DELFIA europium | Lysine-specific demethylase 4C (Homo sapiens), Q9H3R0 | GST-JMJD2C(1-420) H3K9me3 demethylation | inhibition, % at 2.35 µM | 330,000 tested, 0.069% active | AID 2099, 2009;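 active = more than half of a compound's replicate wells show inhibition beyond 50%, single wells judged on their own value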;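 also: signal counts dimethyl H3K9 product captured on neutravidin plate; 0% = median of DMSO wells and 100% = 0.3 times that DMSO median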
# Pemphigus Ab inh: inhibitors of pemphigus antibody binding to DSG3, primary screen, biochemical, bead-based, flow cytometry, scFv-GFP; Desmoglein-3 (Homo sapiens), P32926; AID 588358, 2011; 310,000 tested, 0.48% active; DSG3-coupled beads, scFv-anti-DSG3-GFP binding; hits give low values; binding (percent of control), % at 10 µM;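 active = binding more than 3 SD below its plate's average and above zero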;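 also: hits lower antibody fragment binding to DSG3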
# LANA-H2B inh: blockers of LANA interaction with H2A/H2B – biochemical, FP readout, HTS, primary screen; Protein LANA1 (Human herpesvirus 8 type P (isolate GK18)), Q9QR71; cell-free LANA-H2A/H2B peptide, fluorescence polarization; inhibition, % (no concentration beside the values); 320,000 tested, 0.6% active; in the data active = inhibition mostly above about 10%, no sharp cut-off; inactive = mostly below about 6.7%
# Target sequence (Q9QR71 whole entry, looked up): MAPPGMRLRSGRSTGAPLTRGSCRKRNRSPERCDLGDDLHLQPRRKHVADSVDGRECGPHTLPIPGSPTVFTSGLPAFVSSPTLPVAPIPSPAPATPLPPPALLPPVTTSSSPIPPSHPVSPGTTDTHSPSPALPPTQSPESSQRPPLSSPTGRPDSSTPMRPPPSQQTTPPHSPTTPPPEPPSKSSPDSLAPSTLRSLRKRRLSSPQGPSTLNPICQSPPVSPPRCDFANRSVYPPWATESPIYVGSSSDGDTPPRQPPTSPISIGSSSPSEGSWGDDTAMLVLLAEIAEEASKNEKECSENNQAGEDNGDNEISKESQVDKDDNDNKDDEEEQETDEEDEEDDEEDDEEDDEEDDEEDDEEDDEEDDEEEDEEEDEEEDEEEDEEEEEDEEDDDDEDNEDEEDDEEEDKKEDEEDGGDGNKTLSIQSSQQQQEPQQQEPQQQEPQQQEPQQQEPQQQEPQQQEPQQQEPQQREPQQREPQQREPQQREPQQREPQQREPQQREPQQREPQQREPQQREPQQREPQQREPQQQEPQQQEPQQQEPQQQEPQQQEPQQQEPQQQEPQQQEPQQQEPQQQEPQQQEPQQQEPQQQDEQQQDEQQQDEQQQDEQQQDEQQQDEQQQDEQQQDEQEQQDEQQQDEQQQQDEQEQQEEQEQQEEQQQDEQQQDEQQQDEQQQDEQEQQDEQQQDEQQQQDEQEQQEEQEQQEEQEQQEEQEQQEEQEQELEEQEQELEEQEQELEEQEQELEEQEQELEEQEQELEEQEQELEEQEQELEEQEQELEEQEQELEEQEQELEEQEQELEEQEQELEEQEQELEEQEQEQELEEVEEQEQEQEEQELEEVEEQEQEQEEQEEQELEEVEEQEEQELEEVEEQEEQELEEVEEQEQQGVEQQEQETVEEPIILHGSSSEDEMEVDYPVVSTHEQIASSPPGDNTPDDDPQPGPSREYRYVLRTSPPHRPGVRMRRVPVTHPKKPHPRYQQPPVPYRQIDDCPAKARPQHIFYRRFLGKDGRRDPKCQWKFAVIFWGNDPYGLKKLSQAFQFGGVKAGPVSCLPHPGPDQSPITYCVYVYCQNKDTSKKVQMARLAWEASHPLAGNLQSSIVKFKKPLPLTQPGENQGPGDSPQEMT
# HDAC3 inh: HDAC3 deacetylase inhibitors, primary screen, biochemical, fluorescence, cell-free homogeneous; recombinant HDAC3, fluorogenic peptide/trypsin coupled; 320,000 tested, 0.15% active; inhibition, % at 8.3 µM; in the data active = inhibition above about 26%, passing the limit was not always enough
# Arr AP2 CP1: inhibitors of arrestin peptide binding to AP2, confirmation, biochemical, cherry pick 1, flow cytometry beads. inhibition, % at 10 µM. shares compounds with Arr AP2 block. GST-AP2 beads, FITC arrestin peptide binding; GST-fused beta2-adaptin appendage, R879A mutant. 1,300 tested, 2% active;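 active = inhibition above a set limit, roughly 3 SD of non-fluorescent compound noise, cut at about 38% in these data; inactive = inhibition at or below that limit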;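 also: loss of bead fluorescence from 50 nM FITC arrestin peptide bound to appendage; 0% = negative control wells and 100% = excess unlabelled arrestin peptide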
# GST-FITC bead: GST-fluorescein capture on glutathione beads, confirmation, artefact control for arrestin-AP2 inhibitor project, biochemical, cherry pick 1, flow cytometry; GST-fluorescein binding to GSH beads, fluorescence, counter-screen; 1,300 tested, 2% active; AID 588338, 2011; inhibition, % at 10 µM; shares compounds with Arr AP2 block;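 active = inhibition above 50%, about 3 SD of the inhibition seen with non-fluorescent compounds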;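 also: fluorescein maleimide labelled GST captured on 4 micron glutathione beads; higher means more loss of bead fluorescence from quenching or blocked binding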
# Active calls of the source: *; i = inactive; ? = inconclusive; . = not tested or not shown.
SMILES,T cell HTS,Arr AP2 block,JMJD2C inh,Pemphigus Ab inh,LANA-H2B inh,HDAC3 inh,Arr AP2 CP1,GST-FITC bead
CCOc1ccc(S(=O)(=O)NC2CCCCCC2)cc1,456,57*,3,102,2,-1,-3,1
CC(C)CN(C(=O)c1ccc(S(=O)(=O)N2CCCCC2)cc1)C1CCS(=O)(=O)C1 (stereo not drawn),.,-7,1,102,.,.,.,.
CCOc1ccc(/C=C2\CCC(C3CCCC3)C2=O)cc1OC (stereo not drawn),184,59*,-4,94,3,3,12,-3
COc1ccccc1NC(=O)CC(=O)Nc1ccccc1OC,200,1,-6,101,0,-3,.,.
O=C(O)c1cccc(S(=O)(=O)Nc2ccccc2Oc2ccccc2)c1,.,.,.,102,.,.,.,.
CCC1CCCCN1CCCNC(=O)C1CCC(=O)N1Cc1ccc(C)cc1 (stereo not drawn),313,-4,-2,114,-2,-6,-5,0
O=C(COc1ccccc1)Nc1ccccc1Oc1ccccc1,225,-4,4,99,0,2,.,.
Cc1cc(Cl)ccc1N(CC(=O)NCc1ccc2c(c1)OCO2)S(C)(=O)=O,686,60*,6,.,-2,?,11,-3
COc1ccc(CCC(C)NC2CCCCCCC2)cc1 (stereo not drawn),173,64*,-4,118,-8,1,19,9
CN(CCC#N)C(=O)COC(=O)C1c2ccccc2Oc2ccccc21,179,5,1,94,-5,-2,.,.
C=CCN1C(=O)/C(=C/c2ccc(-c3ccc(F)cc3)o2)SC1=S,372,67*,9,106,0,0,10,20
O=C(Nc1nnc(C2=COCCO2)o1)c1cccc(Br)c1,484,57*,.,99,1,2,-3,-4
CCn1c(SCC(=O)NCc2ccccc2)nnc1C(CO)NC(=O)c1ccccc1 (stereo not drawn),307,-15,5,103,-1,2,.,.
N#Cc1c(SCC(=O)Nc2ccccc2)nsc1SCC(=O)Nc1ccccc1,209,109*,1,67*,-2,-3,7,-1
Cc1cc2cc(CN(CCCN3CCOCC3)C(=O)NC3CCCCC3)c(=O)[nH]c2cc1C,805,-1,8,104,-2,1,-4,-2
Cc1cc(C(=O)CCl)c(C)n1-c1cccc([N+](=O)[O-])c1,579,62*,-6,104,0,-4,9,1
CCCC(=O)OCCNc1cc(Sc2nc3ccccc3[nH]2)c2nonc2c1[N+](=O)[O-],440,55*,26,96,-6,2,0,7
C/C(=C1/SC(N2CCCC2)=NC1=O)c1ccc(Br)cc1,189,79*,9,110,3,9,-12,-6
COc1cc2c(cc1OC)C(Cc1ccc(O)c(Oc3ccc(C[C@H]4c5cc(OC)c(OC)cc5CCN4C)cc3)c1)N(C)CC2 (stereo partly drawn),278,.,3,.,-3,2,.,.
COc1cc(Cl)c(C)cc1NC(=O)COC(=O)c1ccc(CN2CCCC2=O)cc1,440,65*,0,96,3,5,-1,1
CN(NC(=O)COc1ccccc1)C1=NS(=O)(=O)c2ccccc21,561,62*,6,102,-1,6,0,-7
Cn1c(CNC(=O)c2ccco2)nnc1SCC(=O)c1ccc(F)cc1,378,2,2,107,-12,4,.,.
Cc1cnc(C2OCCO2)c2cccc(N)c12,.,.,.,107,.,.,.,.
Cc1ccc(OCc2cc(C(=O)N3CCCC(O)C3)no2)cn1 (stereo not drawn),231,-11,?,91,-5,5,.,.
Cc1cc(NC(=O)c2ccc(C)s2)n(-c2nc3ccccc3[nH]2)n1,380,1,5,106,4,-1,-13,2
SMILES,T cell HTS,Arr AP2 block,JMJD2C inh,Pemphigus Ab inh,LANA-H2B inh,HDAC3 inh,Arr AP2 CP1,GST-FITC bead
Cc1cc(C)cc(Oc2coc3cc(OC(=O)c4cccnc4)ccc3c2=O)c1,257,-1,0,110,0,0,.,.
Cc1cccc(N2CCN(C(=O)c3ccc(S(=O)(=O)N(C)c4ccccc4)cc3)CC2)c1C,714,11,-11,98,5,1,.,.
CC(C)(CNC(=O)c1ccc(S(=O)(=O)Nc2cccc(C(F)(F)F)c2)cc1)N1CCOCC1,162,-20,2,.,-1,3,.,.
O=C(NCCc1ccccc1F)C1CC(=O)N(c2cccc(C(F)(F)F)c2)C1 (stereo not drawn),.,6,.,118,.,.,.,.
COc1cc2c(cc1NC(=O)C(C)NCc1ccccc1)oc1ccccc12 (stereo not drawn),0,10,-12,95,-3,-3,2,-5
CC(=O)/C(=N\Nc1ccccc1)Sc1nnc(-c2ccccc2)n1-c1ccccc1,239,91*,1,94,-2,1,8,5
O=S(=O)(Nc1c(O)ccc2ccccc12)c1cccc2ccccc12,117,19,-12,103,-4,4,.,.
CC(C)=CCCC(C)CN1CCC(n2nccc2NC(=O)c2cccnc2)CC1 (stereo not drawn),462,60*,-11,103,3,2,-10,-5
COc1ccc(C(=O)CSc2nc(C)cc(=O)[nH]2)cc1,268,-47,-17,104,0,5,.,.
O=C(NC1CCCCC1)N(Cc1cc2cc3c(cc2[nH]c1=O)OCCO3)CC1CCCO1 (stereo not drawn),302,-2,4,108,5,-2,-9,-1
N#C/C(=C/c1cn(-c2ccccc2)nc1-c1cccc(S(=O)(=O)N2CCOCC2)c1)C(=O)NCc1ccco1,63,99*,6,89,-13,-1,-8,1
COc1ccc(CC(=O)OCC(=O)c2ccc(F)cc2)cc1,417,1,-3,112,3,-2,.,.
